One assay concerns Enterococcus faecium. The assay is described as follows: Antimicrobial activity against Enterococcus faecium 824-05 incubated for 16 hrs by CLSI based method. The note with it: 824-05, 16 h. The assay is classed as functional.
Assay [1] deals with Voltage-gated inwardly rectifying potassium channel KCNH2 (Homo sapiens, UniProt Q12809).
Another assay has as its target DNA gyrase (Staphylococcus aureus, UniProt P0A0K8+P20831). The assay is described as follows: Inhibition of Staphylococcus aureus DNA gyrase assessed as reduction in enzyme-catalyzed supercoiling of relaxed circular pBR322 DNA by agarose gel electrophoresis. The format is protein-complex assay. In short, it runs like this:
(§1)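 Recombinant S. aureus gyrase kit, 0.5 U enzyme, relaxed pBR322 (250 ng/μL) in 40 mM HEPES·KOH pH 7.6, 10 mM Mg acetate, 10 mM DTT, 2 mM ATP, 500 mM K glutamate, 0.5 mg/mL albumin; 37 °C, 30 min.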

A short description of assay [2]: Inhibition of Staphylococcus aureus topoisomerase 4 assessed as reduction in decatenation of kDNA at 100 to 500 uM by gel electrophoresis method. The procedure, abridged: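 Compounds were in DMSO, with water or DMSO as vehicle controls. Reactions were stopped with STEB plus chloroform:isoamyl alcohol and run on 1% agarose TAE gels stained with ethidium bromide. IC50 was taken from densitometry against reactions with and without enzyme.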

In assay [3] the test system is Staphylococcus aureus. In words: Antimicrobial activity against vancomycin intermediate-resistant Staphylococcus aureus Mu50 incubated for 16 hrs by CLSI based method. The note with it: Mu50, 16 h. The assay is classed as functional.
The subject of assay [4] is Staphylococcus aureus. In words: Antimicrobial activity against methicillin-resistant Staphylococcus aureus USA300-0114 incubated for 16 hrs by CLSI based method. The format is functional. The note with it: USA300-0114, 16 h.
Assay [5] has as its system Staphylococcus aureus. In words: Antimicrobial activity against methicillin-resistant Staphylococcus aureus USA300 NRS384 incubated for 16 hrs by CLSI based method. The assay is classed as functional. The note with it: USA300 NRS384, 16 h.
For a further assay, the system named is Klebsiella pneumoniae. The assay is described as follows: Antimicrobial activity against Klebsiella pneumoniae CKP4 incubated for 16 hrs by CLSI based method. The note with it: CKP4, 16 h. The format is functional.
Assay [6] deals with Escherichia coli. The assay is described as follows: Antimicrobial activity against Escherichia coli 8314 incubated for 16 hrs by CLSI based method. The note with it: Escherichia coli, 8314, 16 h. The format is functional.
Assay [7] deals with Staphylococcus aureus. In words: Antimicrobial activity against vancomycin-resistant Staphylococcus aureus VRSA1 incubated for 16 hrs by CLSI based method. The assay is classed as functional. The note with it: VRSA1, 16 h.
In another assay the test system is Acinetobacter baumannii. In words: Antimicrobial activity against Acinetobacter baumannii 983709 incubated for 16 hrs by CLSI based method. The assay is classed as functional. The note with it: Acinetobacter baumannii, 983709, 16 h.
For assay [8], the target named is DNA gyrase (Staphylococcus aureus) (UniProt P0A0K8+P20831). The assay is described as follows: Inhibition of Staphylococcus aureus DNA gyrase assessed as reduction in enzyme-catalyzed supercoiling of relaxed circular pBR322 DNA at 100 uM by agarose gel electrophoresis. The format is protein-complex assay. The procedure, abridged: as §1
Assay [9] concerns Escherichia coli. The assay is described as follows: Antimicrobial activity against tolC and imp(-) containing Escherichia coli incubated for 16 hrs by CLSI based method. The assay is classed as functional.
Assay [10] concerns Staphylococcus aureus. In words: Antimicrobial activity against ciprofloxacin-resistant Staphylococcus aureus CRC61 incubated for 16 hrs by CLSI based method. The format is functional. The note with it: CRC61, 16 h.
In assay [11] the test system is Staphylococcus aureus. In words: Antimicrobial activity against Staphylococcus aureus UAMS1 incubated for 16 hrs by CLSI based method. The assay is classed as functional. The note with it: UAMS1, 16 h.
Assay [12] has as its target T1, Ribonuclease J 2 (Staphylococcus aureus (strain COL)) (UniProt Q5HGF6).
T1 sequence (whole entry): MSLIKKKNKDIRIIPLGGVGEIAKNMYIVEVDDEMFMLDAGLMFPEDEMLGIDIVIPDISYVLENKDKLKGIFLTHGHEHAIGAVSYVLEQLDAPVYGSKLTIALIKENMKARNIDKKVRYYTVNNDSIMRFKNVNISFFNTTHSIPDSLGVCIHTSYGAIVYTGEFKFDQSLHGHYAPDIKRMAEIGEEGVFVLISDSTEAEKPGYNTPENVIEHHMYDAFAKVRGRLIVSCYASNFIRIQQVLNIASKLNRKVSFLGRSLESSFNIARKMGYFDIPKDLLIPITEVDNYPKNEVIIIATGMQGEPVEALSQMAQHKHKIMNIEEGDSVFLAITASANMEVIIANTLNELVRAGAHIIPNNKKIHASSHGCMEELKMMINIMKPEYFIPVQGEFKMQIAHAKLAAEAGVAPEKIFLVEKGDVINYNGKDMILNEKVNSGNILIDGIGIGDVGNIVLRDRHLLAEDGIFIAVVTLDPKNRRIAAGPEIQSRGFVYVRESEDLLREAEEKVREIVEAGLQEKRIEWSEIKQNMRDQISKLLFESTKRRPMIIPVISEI
In words: Inhibition of Staphylococcus aureus RNAse J2.

Assay [13] concerns the target T2, Ribonuclease P protein component (Staphylococcus aureus (strain COL)) (UniProt Q5HCI2).
T2 sequence (whole entry): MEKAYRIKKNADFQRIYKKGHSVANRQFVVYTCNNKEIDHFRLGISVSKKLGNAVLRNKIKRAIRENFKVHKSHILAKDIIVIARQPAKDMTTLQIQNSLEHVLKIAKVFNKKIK
The assay is described as follows: Inhibition of Staphylococcus aureus RnpA.

In assay [14] the test system is Mycobacterium tuberculosis. In words: Antimicrobial activity against Mycobacterium tuberculosis mc2 6020 incubated for 16 hrs by alamar blue assay. The assay is classed as functional. The note with it: mc2 6020, 16 h. (In general: Resazurin is reduced to fluorescent resorufin, in cell work by metabolically active cells.)
For assay [15], the system named is Staphylococcus aureus. The assay is described as follows: Antimicrobial activity against Staphylococcus aureus U1 incubated for 16 hrs by CLSI based method. The format is functional. The note with it: U1, 16 h.

Converted amounts (≈) assume the structure as drawn. The source made the active and inactive calls. The calls are words filed in the database; no cut-off is given here. Bounds are passed on as bounds.

Chain of DNA gyrase (Staphylococcus aureus) (P0A0K8 2-644 limits assumed): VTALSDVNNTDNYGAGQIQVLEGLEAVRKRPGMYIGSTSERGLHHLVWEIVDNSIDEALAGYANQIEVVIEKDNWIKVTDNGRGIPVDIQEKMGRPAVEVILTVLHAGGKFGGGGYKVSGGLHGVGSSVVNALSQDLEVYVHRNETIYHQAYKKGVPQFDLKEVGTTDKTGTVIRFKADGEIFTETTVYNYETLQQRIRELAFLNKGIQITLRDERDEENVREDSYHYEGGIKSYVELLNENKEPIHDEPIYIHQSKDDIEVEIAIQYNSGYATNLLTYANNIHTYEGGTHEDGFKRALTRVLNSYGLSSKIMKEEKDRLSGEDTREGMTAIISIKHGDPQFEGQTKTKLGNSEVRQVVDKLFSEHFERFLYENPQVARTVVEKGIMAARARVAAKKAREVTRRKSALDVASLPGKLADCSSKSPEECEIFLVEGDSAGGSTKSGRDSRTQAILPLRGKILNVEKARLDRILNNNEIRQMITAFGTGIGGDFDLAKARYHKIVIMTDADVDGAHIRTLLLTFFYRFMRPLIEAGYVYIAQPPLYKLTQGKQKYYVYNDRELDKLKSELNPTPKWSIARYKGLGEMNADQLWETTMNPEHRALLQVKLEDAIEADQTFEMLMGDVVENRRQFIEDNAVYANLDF
Chain of DNA gyrase (Staphylococcus aureus) (P20831 whole entry partner): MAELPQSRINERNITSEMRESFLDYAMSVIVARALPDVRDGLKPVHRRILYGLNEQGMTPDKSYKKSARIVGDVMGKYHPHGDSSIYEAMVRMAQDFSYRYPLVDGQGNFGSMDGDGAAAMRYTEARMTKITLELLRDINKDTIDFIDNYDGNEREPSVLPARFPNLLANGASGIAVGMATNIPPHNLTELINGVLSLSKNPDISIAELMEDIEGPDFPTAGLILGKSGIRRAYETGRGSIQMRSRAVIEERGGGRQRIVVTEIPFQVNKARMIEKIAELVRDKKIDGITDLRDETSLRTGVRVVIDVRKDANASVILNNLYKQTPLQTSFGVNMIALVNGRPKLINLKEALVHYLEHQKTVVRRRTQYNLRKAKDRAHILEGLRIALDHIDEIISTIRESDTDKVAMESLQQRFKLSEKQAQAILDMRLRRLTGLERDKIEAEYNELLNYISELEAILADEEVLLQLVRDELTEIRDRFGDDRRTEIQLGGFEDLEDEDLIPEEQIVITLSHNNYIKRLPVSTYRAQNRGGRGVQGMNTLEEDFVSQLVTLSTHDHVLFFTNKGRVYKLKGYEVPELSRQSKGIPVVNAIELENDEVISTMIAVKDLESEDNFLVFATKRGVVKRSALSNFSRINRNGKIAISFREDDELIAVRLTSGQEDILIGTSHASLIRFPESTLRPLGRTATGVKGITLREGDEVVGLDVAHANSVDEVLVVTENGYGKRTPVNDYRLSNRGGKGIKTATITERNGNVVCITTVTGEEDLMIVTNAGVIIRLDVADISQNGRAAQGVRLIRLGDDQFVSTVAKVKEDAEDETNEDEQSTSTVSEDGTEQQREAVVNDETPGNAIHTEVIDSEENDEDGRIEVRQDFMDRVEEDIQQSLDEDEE
Chain of DNA gyrase (P0A0K8 whole entry): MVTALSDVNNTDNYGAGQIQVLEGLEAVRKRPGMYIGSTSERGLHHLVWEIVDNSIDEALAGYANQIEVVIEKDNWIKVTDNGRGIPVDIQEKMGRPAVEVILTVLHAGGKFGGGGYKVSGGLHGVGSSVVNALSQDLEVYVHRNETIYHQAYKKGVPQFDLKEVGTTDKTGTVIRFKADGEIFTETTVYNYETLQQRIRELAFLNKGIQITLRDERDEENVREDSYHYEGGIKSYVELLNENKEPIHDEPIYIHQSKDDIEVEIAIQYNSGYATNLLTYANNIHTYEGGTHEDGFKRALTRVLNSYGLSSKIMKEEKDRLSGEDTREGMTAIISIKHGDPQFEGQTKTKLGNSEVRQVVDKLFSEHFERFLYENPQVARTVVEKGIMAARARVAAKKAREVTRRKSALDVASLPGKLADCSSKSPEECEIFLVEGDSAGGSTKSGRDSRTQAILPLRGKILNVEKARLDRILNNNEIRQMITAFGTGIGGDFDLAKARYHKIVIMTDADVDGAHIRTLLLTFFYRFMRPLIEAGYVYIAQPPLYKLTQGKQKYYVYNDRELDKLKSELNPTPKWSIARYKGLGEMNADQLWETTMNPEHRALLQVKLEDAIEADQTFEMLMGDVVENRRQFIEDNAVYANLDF
Chain of DNA gyrase (P20831 whole entry): as the sequence (P20831 whole entry partner) above
Chain of Voltage-gated inwardly rectifying potassium channel KCNH2 (Q12809 whole entry): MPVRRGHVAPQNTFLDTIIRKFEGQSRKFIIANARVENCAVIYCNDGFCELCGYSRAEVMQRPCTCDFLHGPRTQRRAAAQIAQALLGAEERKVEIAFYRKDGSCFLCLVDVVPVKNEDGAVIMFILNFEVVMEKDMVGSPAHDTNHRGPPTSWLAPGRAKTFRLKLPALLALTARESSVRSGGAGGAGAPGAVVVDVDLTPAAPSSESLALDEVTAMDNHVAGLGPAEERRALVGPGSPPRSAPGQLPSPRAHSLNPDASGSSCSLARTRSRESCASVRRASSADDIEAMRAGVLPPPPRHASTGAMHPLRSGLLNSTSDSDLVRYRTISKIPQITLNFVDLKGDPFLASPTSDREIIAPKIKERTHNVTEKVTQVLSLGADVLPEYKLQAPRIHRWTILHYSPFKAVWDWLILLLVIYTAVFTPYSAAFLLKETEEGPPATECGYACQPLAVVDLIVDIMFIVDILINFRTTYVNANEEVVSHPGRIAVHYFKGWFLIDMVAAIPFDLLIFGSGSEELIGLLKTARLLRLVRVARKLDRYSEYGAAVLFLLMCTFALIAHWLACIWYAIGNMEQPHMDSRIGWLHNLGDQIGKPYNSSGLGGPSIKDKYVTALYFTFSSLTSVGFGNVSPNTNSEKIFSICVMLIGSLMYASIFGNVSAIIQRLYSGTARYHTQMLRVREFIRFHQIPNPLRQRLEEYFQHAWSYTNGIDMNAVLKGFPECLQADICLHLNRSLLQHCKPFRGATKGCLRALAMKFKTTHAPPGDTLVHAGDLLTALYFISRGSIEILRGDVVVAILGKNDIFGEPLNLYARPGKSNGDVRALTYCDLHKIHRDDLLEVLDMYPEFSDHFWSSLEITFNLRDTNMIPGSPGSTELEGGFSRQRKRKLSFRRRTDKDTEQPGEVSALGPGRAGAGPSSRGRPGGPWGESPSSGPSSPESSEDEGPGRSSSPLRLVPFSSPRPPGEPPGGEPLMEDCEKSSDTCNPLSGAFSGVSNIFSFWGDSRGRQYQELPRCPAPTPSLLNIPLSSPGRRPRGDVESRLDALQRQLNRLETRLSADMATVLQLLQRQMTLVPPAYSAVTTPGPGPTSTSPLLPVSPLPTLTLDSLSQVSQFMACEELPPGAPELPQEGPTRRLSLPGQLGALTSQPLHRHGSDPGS

What is called MIC is the lowest concentration that inhibits growth of the organism. Usually IC50 stands for the concentration that gives 50% inhibition. In the case of `OC(c1ccccc1)(c1ccccc1)C1CCN(Cc2ccc(-c3ccccc3)cc2)CC1`, the MIC against Enterococcus faecium was 8 mg/L (≈ 18.5 µM); with Staphylococcus aureus [3] it was 8 mg/L (≈ 18.5 µM); with Staphylococcus aureus [4] it was 8 mg/L (≈ 18.5 µM); in the assay on Staphylococcus aureus [5], 4 mg/L (≈ 9.23 µM); against Klebsiella pneumoniae it was above 256 mg/L; against Escherichia coli [6] it was above 256 mg/L. Also, the MIC against Staphylococcus aureus [7] was 8 mg/L (≈ 18.5 µM); in the assay with Acinetobacter baumannii, above 256 mg/L; against Escherichia coli [9], 2 mg/L (≈ 4.61 µM); against Staphylococcus aureus [10] it was 4 mg/L (≈ 9.23 µM). For the same molecule, the IC50 in [1] was 0.21 µM; at DNA gyrase, 125 µM; in [2], 160 µM. For the same molecule, in assay [8], the inhibition entry is “Active”.

For `O=C(O)c1ccc(C(O)CCCN2CCC(C(O)(c3ccccc3)c3ccccc3)CC2)cc1` (centres undefined), the results for the IC50 (at DNA gyrase; in assay [2]) were above 500 µM and above 333 µM, respectively. Further, the MIC against Staphylococcus aureus [11] is above 256 mg/L.

Regarding `CC(C)(C)c1ccc(C(O)CCCN2CCC(C(O)(c3ccccc3)c3ccccc3)CC2)cc1` (centres undefined) [TERFENADINE], the inhibition entry in assay [12] and in assay [13] was “inactive” throughout. In addition, the half-inhibitory concentration (IC50) in [2] stood at 206 µM.

For the molecule `O=C(O)c1cn(C2CC2)c2cc(N3CCNCC3)c(F)cc2c1=O`, the inhibition result in assay [8] is “Active”.

On to `CC(C)(C)c1ccc(C(=O)CCN2CCC(C(O)(c3ccccc3)c3ccccc3)CC2)cc1`, for which the IC50 at DNA gyrase stood at 90 µM; in assay [2] it was 133 µM. Further, in the assay with Staphylococcus aureus [11], the MIC amounted to 32 mg/L (≈ 70.2 µM).

In the case of `OC(CCCN1CCC(C(O)(c2ccccc2)c2ccccc2)CC1)c1ccccc1` (centres undefined), the figures for the IC50 (on DNA gyrase; in assay [2]) were above 500 µM and above 333 µM, respectively. The molecule further returned an MIC against Staphylococcus aureus [11] above 256 mg/L.

For `CC(C)(C)c1ccc(CCCN2CCC(C(O)(c3ccccc3)c3ccccc3)CC2)cc1`, the IC50 at DNA gyrase worked out at 93 µM; in [2], 100 µM. Also, in the assay on Staphylococcus aureus [11], the MIC came to 8 mg/L (≈ 18.1 µM).

With `OC(c1ccccc1)(c1ccccc1)C1CCN(CCc2ccc(Cl)cc2)CC1`, the IC50 at DNA gyrase worked out at 260 µM; in assay [2], 267 µM. In addition, in the assay with Staphylococcus aureus [11], the MIC stood at 32 mg/L (≈ 78.8 µM).

In the case of `OC(c1ccccc1)(c1ccccc1)C1CCN(CCc2ccc(C(F)(F)F)cc2)CC1`, the IC50 was 17 µM on DNA gyrase and above 333 µM in assay [2]. Further, in the assay on Staphylococcus aureus [11], the MIC was 16 mg/L (≈ 36.4 µM).

As to `CC(C)(C)c1cccc(CCN2CCC(C(O)(c3ccccc3)c3ccccc3)CC2)c1`, the figures for the IC50 (on DNA gyrase; in assay [2]) were 93 µM and above 333 µM, respectively. This molecule displayed a minimum inhibitory concentration (MIC) against Staphylococcus aureus [11] of 16 mg/L (≈ 37.4 µM).

With `Cc1ccc(C(O)CCCN2CCC(C(O)(c3ccccc3)c3ccccc3)CC2)cc1` (centres undefined), the IC50 on DNA gyrase was above 500 µM; in [2] it was above 333 µM. For the same molecule, the MIC against Staphylococcus aureus [11] was 128 mg/L (≈ 298 µM).

On to `OC(c1ccccc1)(c1ccccc1)C1CCN(CCc2ccc(Br)cc2)CC1`, for which the IC50 is 247 µM at DNA gyrase and 260 µM in assay [2]. This molecule also displayed an MIC against Staphylococcus aureus [11] of 16 mg/L (≈ 35.5 µM).

For the molecule `OC(c1ccccc1)(c1ccccc1)C1CCN(CCc2ccc(-c3cccnc3)cc2)CC1`, the 50% inhibitory concentration (IC50) came to 250 µM at DNA gyrase and 280 µM in [2]. In the assay with Staphylococcus aureus [11], the MIC amounted to 32 mg/L (≈ 71.3 µM).

Take `OC(c1ccccc1)(c1ccccc1)C1CCN(CCCOc2ccc(-c3ccccc3)cc2)CC1`: the half-maximal inhibitory concentration (IC50) in [1] stood at 0.14 µM; on DNA gyrase, 50 µM; in [2] it was 160 µM. Besides, the MIC in [14] is 1 mg/L (≈ 2.09 µM); against Staphylococcus aureus [5] it was 2 mg/L (≈ 4.19 µM); against Klebsiella pneumoniae, above 128 mg/L; with Staphylococcus aureus [11], 1 mg/L (≈ 2.09 µM); in the assay with Escherichia coli [6], above 128 mg/L; in the assay with Staphylococcus aureus [15], 1 mg/L (≈ 2.09 µM). For the same molecule, the MIC was 2 mg/L (≈ 4.19 µM) in the assay with Staphylococcus aureus [7], above 128 mg/L against Acinetobacter baumannii and 4 mg/L (≈ 8.37 µM) with Escherichia coli [9]. Further, the inhibition result in assay [8] was “Active”.

Consider `OC(CCCN1CCC(C(O)(c2ccccc2)c2ccccc2)CC1)c1ccc(Br)cc1` (centres undefined), for which the IC50 at DNA gyrase is above 500 µM; in assay [2], above 333 µM. In the assay with Staphylococcus aureus [11], this molecule returned an MIC of 32 mg/L (≈ 64.7 µM).

The values above are taken from ChEMBL document CHEMBL3351553 (J Med Chem, 2014).
